Screening data from PubChem BioAssay.
Shown are actives, neighbours in structure and some others; about 3.5% of the full set was active somewhere.
MrgX1 antag: blocks BAM8-22 activation of human MrgX1 receptor. Q96LB2. MRGX1-HEK293 calcium flux, Fluo-4, BAM8-22 antagonism; hits give low values. B-score at 10 µM. 1.3% of 310,000 active;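 active means calcium-response B-score plate-corrected more than 3 library SD below zero, starting fluorescence within 5 deviations, no agonist response on first addition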;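 further: peak minus trough fluorescence over baseline after final BAM8-22 challenge near maximal dose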
Target sequence (Q96LB2 whole entry, looked up): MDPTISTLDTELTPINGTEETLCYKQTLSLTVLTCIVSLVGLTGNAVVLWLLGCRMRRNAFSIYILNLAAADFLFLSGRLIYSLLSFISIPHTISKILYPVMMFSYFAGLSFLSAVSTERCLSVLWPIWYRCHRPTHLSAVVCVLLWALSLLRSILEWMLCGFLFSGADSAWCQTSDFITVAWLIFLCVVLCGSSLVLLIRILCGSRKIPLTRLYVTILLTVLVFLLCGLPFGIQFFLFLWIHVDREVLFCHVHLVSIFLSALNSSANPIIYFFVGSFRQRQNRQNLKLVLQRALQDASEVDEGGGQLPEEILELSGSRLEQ
MrgX1 ag: agonists of human MrgX1 receptor | B-score at 10 µM | Q96LB2 | 0.44% of 310,000 active | MrgX1-HEK293 cells, Fluo-4 calcium fluorescence, agonist mode; hits give high values;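 active means calcium response B-score plate-corrected fluorescence ratio at least 3 library SD, with starting fluorescence B-score inside 5 SD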
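System: HEK293 cells stably expressing human MrgX1 receptor; Dosing: test compound in the initial addition of three; Schedule: overnight plating, then 30 min 37 °C plus 30 min room-temperature dye loading; Detection: kinetic calcium dye fluorescence, Fluo-4 NW; Controls: per-plate positive and negative controls for Z′ factor.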
MrgX1 PAM: human MrgX1 positive allosteric modulation, primary screen. MrgX1-HEK293, Fluo-4 calcium flux, FDSS; hits give high values. B-score at 10 µM. 0.63% of 310,000 active. Q96LB2. AID 588675;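 active means plate-corrected calcium response at least 3 library SD above typical, normal starting fluorescence, not activating the receptor alone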;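 further: compound read alongside a low EC10 to EC30 dose of BAM8-22 agonist; peak minus trough fluorescence over baseline measured at the second addition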
RGS4 pot: RGS4 potentiation or activation; HEK293 M3R/inducible RGS4, carbachol calcium flux Fluo4; hits give low values; B-score at 10 µM; 0.92% of 310,000 active;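 active means B-score of the integrated calcium signal more than 4 SD below the library mean, with starting fluorescence not abnormally high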;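 further: negative B-score means reduced calcium response which marks RGS4 activation or potentiation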
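Also added: carbachol at ECmax as muscarinic agonist stimulus; Assay system: HEK293 cells with stable M3R and inducible RGS4; Timing: overnight RGS4 induction, 30 min dye load 37 °C, 20 min compound RT; Measured by: Fluo4-AM (2 µM) calcium-flux fluorescence, kinetic read.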
RGS4 block: inhibitors of human RGS4. AID 463165. B-score at 10 µM. 0.45% of 310,000 active. HEK293 M3R/RGS4 inducible, Fluo-4 calcium flux; hits give high values; triggered by carbachol at its EC20;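 active means B-score, a plate-corrected calcium signal, over three deviations above library mean, with baseline fluorescence within five deviations of library mean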;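 further: RGS4 expression induced by doxycycline in cells with stable M3 receptor; B-score is computed from the integrated fluorescence ratio over baseline after carbachol; higher B-score means a larger calcium signal and so more RGS4 inhibition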
Target sequence (P49798 whole entry, looked up): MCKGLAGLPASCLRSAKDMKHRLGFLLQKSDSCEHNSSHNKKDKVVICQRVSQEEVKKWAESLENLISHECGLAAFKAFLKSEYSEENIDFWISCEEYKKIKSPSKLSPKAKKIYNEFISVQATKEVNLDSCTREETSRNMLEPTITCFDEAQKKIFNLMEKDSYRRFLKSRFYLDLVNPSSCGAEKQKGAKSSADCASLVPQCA
MrgX1 ant reconf: human MrgX1 receptor antagonism, re-confirmation screen; MrgX1-HEK293, BAM8-22 calcium flux, Fluo-4; hits give low values; remaining BAM8-22 calcium response % of control (hits give low values), % at 10 µM; 19% of 2,300 active; shares compounds with MrgX1 antag;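 active means remaining agonist calcium response no higher than 100% minus 3 SD of agonist-only control wells, with starting fluorescence near control levels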;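 further: agonist BAM8-22 given at a near maximal EC90 to ECmax level; peak minus minimum fluorescence divided by baseline after agonist addition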
HEK293 Ca flux: MrgX1 antagonist counter-screen hit in parental HEK293 cells; shares compounds with MrgX1 antag; Fluo-4 calcium fluorescence, FDSS; fluorescence ratio F(max-min)/F0 at 10 µM; 2% of 4,000 active; AID 624111;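 active means duplicate-averaged calcium fluorescence ratio at least three times the standard deviation of buffer wells, a nonspecific response in parental cells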
HEK293 Ca counter: MrgX1 allosteric activator counter-screen hit in parental HEK293 cells | shares compounds with MrgX1 antag | fluorescence ratio F(max-min)/F0 at 10 µM | 0.4% of 4,000 active | parental HEK293 calcium flux, Fluo-4 fluorescence ratio; hits give high values;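 active means calcium fluorescence ratio, averaged over duplicates, at least 3 SD of the buffer-well ratio, meaning a nonspecific response in receptor-free cells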;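 further: untransfected parental HEK293 lacking MrgX1 used as counterscreen for MrgX1 allosteric activators; fluorescence change taken during the second addition on a kinetic imager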
HEK293 Ca cntr2: activity in parental HEK293 cells lacking MrgX1 receptor | shares compounds with MrgX1 antag | Fluo-4 calcium fluorescence (FDSS); hits give high values | fluorescence ratio F(max-min)/F0 at 10 µM | 8.7% of 4,000 active;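 active means calcium fluorescence ratio at least three times the spread of buffer wells, meaning a non-specific response in parental cells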
An asterisk follows results filed as active; i = inactive; x = not tested or not shown.

SMILES | MrgX1 antag | MrgX1 ag | MrgX1 PAM | RGS4 pot | RGS4 block | MrgX1 ant reconf | HEK293 Ca flux | HEK293 Ca counter | HEK293 Ca cntr2
CC(=O)NC1C(=O)N(CCN2CCOCC2)c2ccc(Cl)cc21 (centres undefined) | -8.7* | i | i | i | i | i | i | i | i
Cc1ccc(C(=O)NNC(=O)CCC(=O)NCc2ccccc2)cc1Br | i | i | i | i | i | x | x | x | x
CCOc1ccc(C(=O)NCc2ccccc2)cc1Br | -5.4* | i | i | i | i | 85%* | i | i | i
COc1ccc(C)cc1S(=O)(=O)N(CC(=O)N1CCCC1)c1ccccc1 | -5.8* | i | i | i | i | i | i | i | i
O=C(CCSc1ccccc1)NC1CCCCCC1 | i | i | i | i | i | x | x | x | x
COc1ccc(C)cc1NC(=O)c1nnn(Cc2cc(C)ccc2C)c1N | -5.2* | i | i | i | i | i | i | i | i
CNC(=O)COC(=O)c1nc(-n2nc(C)cc2C)ccc1Cl | -6.8* | i | i | i | i | i | i | i | i
CCOC(=O)C1CCN(C(=O)c2sc3nc(-c4ccc(F)cc4)cn3c2C)CC1 | -5.8* | i | i | i | i | i | i | i | i
Cc1ccccc1NC(=O)CCN1CCCCCC1 | -6.1* | i | i | i | i | i | i | i | i
CC12COC3(C(=O)Nc4cccnc4)CC1CCC32C (centres undefined) | i | i | i | i | i | x | x | x | x
Cc1ccc(-c2ccccc2)n1-c1ccc(C(=O)O)cc1 | -4.6* | i | i | i | i | 78%* | i | i | i
CNCCCOc1ccc2c(c1)CCC2 | -5* | i | i | i | i | i | i | i | i
O=C(CN(c1ccccn1)S(=O)(=O)c1ccc(F)cc1)Nc1ccccc1 | -6* | i | i | i | i | i | i | i | i
O=C(CCc1nnc2ccc(NCc3ccccc3)nn12)NC1CCCC1 | i | i | i | i | i | x | x | x | x
CCOC(=O)c1ccc(NC(=O)CN(c2ccc(C)cc2)S(=O)(=O)c2c(C)n[nH]c2C)cc1 | -6.2* | i | i | i | i | i | i | i | 52*
Cc1ccc(CNc2nc(-c3cccnc3)nc3ccccc23)cc1 | i | i | i | i | i | x | x | x | x
CCOC(=O)CSc1n[nH]c(-c2cccnc2)n1 | -7* | i | i | i | i | i | i | i | i
O=C(Nc1ccccc1O)C(c1ccccc1)c1ccccc1 | -5.1* | i | i | i | i | 76%* | i | i | i
COc1ccc(CNC(=O)CSc2nnnn2-c2ccccc2)cc1 | -9.9* | i | i | i | i | i | i | i | i
Cc1ncc(C[n+]2csc(CCOC(=O)CC34CC5CC(CC(C5)C3)C4)c2C)c(N)n1 | i | i | i | i | i | x | x | x | x
CC(=O)c1ccc(OCCCN2CCCCC2)cc1 | i | i | i | i | i | x | x | x | x
S=C(NCc1cccnc1)Nc1cc(Cl)cc(Cl)c1 | -5.1* | i | i | i | i | 72%* | i | i | 58*
CC(C)CCNC(=O)NC(=O)COC(=O)/C=C/c1cnc2ccccc2n1 | i | i | i | i | i | x | x | x | x
CC(C)Oc1ccc(C(=O)N2CCCc3ccccc32)cc1 | -6.3* | i | i | i | i | i | i | i | i
CCOc1ccc(NC(=O)CCCNC(=O)Cn2cnc3sc(C)c(C)c3c2=O)cc1 | i | i | i | i | i | x | x | x | x
SMILES | MrgX1 antag | MrgX1 ag | MrgX1 PAM | RGS4 pot | RGS4 block | MrgX1 ant reconf | HEK293 Ca flux | HEK293 Ca counter | HEK293 Ca cntr2
COc1ccc(C(=O)N(C)Cc2ccccn2)cc1OC1CCN(C(C)C)CC1 | -5.2* | i | i | i | i | i | i | i | i
CCOCCn1c(=O)c2c(nc3n2CC(C)CN3Cc2ccccc2)n(C)c1=O (centres undefined) | i | i | i | i | i | x | x | x | x
Cc1nn2c(NCCN3CCOCC3)c3c(nc2c1-c1ccccc1)CCCC3 | -5.9* | i | i | i | i | i | i | i | i
CCC(=O)OCCNc1cc(SCCC(=O)OC)c2nonc2c1[N+](=O)[O-] | i | i | i | i | i | x | x | x | x
c1cc2c(cc1OCCNC1CCCC1)CCC2 | i | i | i | i | i | x | x | x | x
O=C(CCNC(=O)C1CCN(S(=O)(=O)c2ccccc2)CC1)Nc1ccccc1 | i | i | i | i | i | x | x | x | x
O=C(NC(=O)N1CCN(c2ccc([N+](=O)[O-])cn2)CC1)c1c(Cl)cccc1Cl | i | i | i | i | i | x | x | x | x
O=C(O)c1ccc(N2CCCCC2)cc1 | -6.4* | i | i | i | i | i | i | i | i
COc1ccc(Cc2nc3ccc(C(=O)N4C[C@@H](C)O[C@@H](C)C4)cc3o2)cc1OC | i | i | i | i | i | x | x | x | x
COC(=O)c1ccc(CN2CCC(Oc3cccc(C(=O)N4CCOCC4)c3)CC2)cc1 | i | i | i | i | i | x | x | x | x
O=C(NC(NC(=S)Nc1cc(Cl)ccc1Cl)C(Cl)(Cl)Cl)c1ccco1 (centres undefined) | -5.8* | i | i | i | i | 60%* | i | i | i
Cc1ccc(C)c(NS(=O)(=O)c2ccc3[nH]c(=O)oc3c2)c1 | -5.3* | i | i | i | i | i | i | i | i
Cc1nc(-c2ccc(S(=O)(=O)N3CCN(C4c5ccccc5-c5ccccc54)CC3)s2)cs1 | -5.3* | i | i | i | i | i | i | i | i
